{"data": "Results from different studies", "note": "Protocols differ between the studies behind these lines."}
{"Compound": "O=C(CCC1CCCCC1)Nc1ncc(Cc2ccccc2F)s1", "tested on": "Histoplasma capsulatum", "assay": "microbial growth", "measurement": "MIC", "result": "2.5 µM"}
{"Compound": "COc1ccc2c(ccc3oc([N+](=O)[O-])cc32)c1", "tested on": "Mycolicibacterium smegmatis", "assay": "microbial growth, resazurin", "test system": "MC^2155", "measurement": "MIC90", "result": "2 µg/mL"}
{"Compound": "O=C(N/N=C1\\C(=O)N(Cc2ccccc2)c2ccc(Cl)cc21)c1cc2ccccc2[nH]1", "tested on": "ZR75", "assay": "cell growth or viability", "measurement": "IC50", "result": "740 nM"}
{"Compound": "CO[C@H]1/C=C/O[C@@]2(C)Oc3c(C)c(O)c4c(O)c(c(/C=N/N5CCN(C)CC5)c(O)c4c3C2=O)NC(=O)/C(C)=C\\C=C\\[C@H](C)[C@H](O)[C@@H](C)[C@@H](O)[C@@H](C)[C@H](OC(C)=O)[C@@H]1C", "tested on": "Mycolicibacterium smegmatis", "assay": "microbial growth, resazurin", "test system": "MC^2155", "measurement": "MIC90", "result": "32 µg/mL"}
{"Compound": "CC(/C=C/[C@@H]1C[C@]2(CO2)CC(C)(C)O1)=C\\C[C@H]1OC[C@@H](NC(=O)/C=C\\[C@H](C)OC(=O)C(C)(C)C)CO1", "tested on": "JeKo-1", "assay": "cell growth or viability, ATP luminescence", "setting": "72 h", "measurement": "IC50", "result": "220 nM"}
{"Compound": "O=C(O)C(Cl)Cl", "tested on": "PSN1", "assay": "cell growth or viability, MTT", "setting": "72 h", "measurement": "IC50", "result": "> 50000 nM"}
{"Compound": "CCCCc1c([N+](=O)[O-])oc2ccc3ccccc3c12", "tested on": "Mycolicibacterium smegmatis", "assay": "microbial growth, resazurin", "test system": "MC^2155", "measurement": "MIC90", "result": "16 µg/mL"}
{"Compound": "O=C(Nc1ncc(Cc2ccccc2)s1)N1CCCCC1", "tested on": "Histoplasma capsulatum", "assay": "microbial growth", "measurement": "MIC", "result": "> 20 µM"}
{"Compound": "C=CCc1cc(OC)c2c(c1)OCO2", "tested on": "COR-L23", "assay": "cell growth or viability, SRB", "measurement": "IC50", "result": "> 520000 nM"}
{"Compound": "O=C(N/N=C1\\C(=O)N(Cc2ccccc2)c2ccc(Br)cc21)c1cc2ccccc2[nH]1", "tested on": "ZR75", "assay": "cell growth or viability", "setting": "30 µM", "measurement": "inhibition", "result": "79.9%"}
{"Compound": "CCCc1cc(=O)n2nc(NCc3c(F)cc(Cl)cc3F)c(C#N)c2[nH]1", "tested on": "NCI-H2110", "assay": "cell growth or viability, ATP luminescence", "setting": "72 h", "measurement": "IC50", "result": "> 50000 nM"}
{"Compound": "COc1ccc2c(ccc3oc([N+](=O)[O-])c(OC)c32)c1", "tested on": "Mycolicibacterium smegmatis", "assay": "microbial growth, resazurin", "test system": "MC^2155", "measurement": "MIC90", "result": "> 32 µg/mL"}
{"Compound": "O=C(Nc1ncc(Cc2ccc3ccccc3c2)s1)C12CC3CC(CC(C3)C1)C2", "tested on": "Histoplasma capsulatum", "assay": "microbial growth", "measurement": "MIC", "result": "> 20 µM"}
{"Compound": "O=C(N/N=C1\\C(=O)N(Cc2ccc(Cl)cc2)c2ccccc21)c1cc2ccccc2[nH]1", "tested on": "ZR75", "assay": "cell growth or viability", "setting": "30 µM", "measurement": "inhibition", "result": "89%"}
{"Compound": "O=C(Nc1ncc(Cc2ccc3ccccc3c2)s1)c1ccccc1", "tested on": "Histoplasma capsulatum", "assay": "microbial growth", "measurement": "MIC", "result": "> 20 µM"}
{"Compound": "O=C(N/N=C1\\C(=O)N(Cc2ccccc2)c2ccc(F)cc21)c1cc2ccccc2[nH]1", "tested on": "ZR75", "assay": "cell growth or viability", "measurement": "IC50", "result": "2100 nM"}
{"Compound": "COc1cc2ccc3oc([N+](=O)[O-])cc3c2cc1OC", "tested on": "Mycolicibacterium smegmatis", "assay": "microbial growth, resazurin", "test system": "MC^2155", "measurement": "MIC90", "result": "> 32 µg/mL"}
{"Compound": "COc1ccc2c(c1)/C(=N/NC(=O)c1cc3ccccc3[nH]1)C(=O)N2Cc1ccccc1", "tested on": "ZR75", "assay": "cell growth or viability", "measurement": "IC50", "result": "860 nM"}
{"Compound": "CCC1(c2ccc(N)cc2)CCC(=O)NC1=O (stereo not drawn)", "tested on": "Hep3B", "assay": "cell growth or viability, CCK-8", "setting": "48 h", "measurement": "IC50", "result": "> 50000 nM"}
{"Compound": "Cc1c([N+](=O)[O-])oc2ccc3ccccc3c12", "tested on": "Mycolicibacterium smegmatis", "assay": "microbial growth, resazurin", "test system": "MC^2155", "measurement": "MIC90", "result": "16 µg/mL"}
{"Compound": "O=C(N/N=C1\\C(=O)N(Cc2ccccc2)c2ccccc21)c1cc2ccccc2[nH]1", "tested on": "ZR75", "assay": "cell growth or viability", "setting": "30 µM", "measurement": "inhibition", "result": "86.6%"}
{"Compound": "O=C(CCC1CCCCC1)Nc1ncc(Cc2cccc(C(F)(F)F)c2)s1", "tested on": "Histoplasma capsulatum", "assay": "microbial growth", "measurement": "MIC", "result": "> 20 µM"}
{"Compound": "N#Cc1ccc2c(ccc3oc([N+](=O)[O-])cc32)c1", "tested on": "Mycolicibacterium smegmatis", "assay": "microbial growth, resazurin", "test system": "MC^2155", "measurement": "MIC90", "result": "> 32 µg/mL"}
{"Compound": "O=C(CCC1CCCCC1)Nc1ncc(Cc2ccc3ccccc3c2)s1", "tested on": "Histoplasma capsulatum", "assay": "microbial growth", "measurement": "MIC", "result": "> 20 µM"}
{"Compound": "O=[N+]([O-])c1cc2c(ccc3c4cc([N+](=O)[O-])oc4ccc23)o1", "tested on": "Mycolicibacterium smegmatis", "assay": "microbial growth, resazurin", "test system": "MC^2155", "measurement": "MIC90", "result": "> 32 µg/mL"}
{"Compound": "O=C(Nc1ncc(Cc2ccc(F)cc2)s1)C1CCCCC1", "tested on": "Histoplasma capsulatum", "assay": "microbial growth", "measurement": "MIC", "result": "20 µM"}
{"Compound": "N#Cc1ccc(CN2C(=O)/C(=N\\NC(=O)c3cc4ccccc4[nH]3)c3ccccc32)cc1", "tested on": "ZR75", "assay": "cell growth or viability", "measurement": "IC50", "result": "1510 nM"}
{"Compound": "COc1ccc(Cc2cnc(NC(=O)/C=C/c3ccco3)s2)cc1", "tested on": "Histoplasma capsulatum", "assay": "microbial growth", "measurement": "MIC", "result": "> 20 µM"}
{"Compound": "O=C(O)c1cn(C2CC2)c2cc(N3CCNCC3)c(F)cc2c1=O", "tested on": "Mycolicibacterium smegmatis", "assay": "microbial growth", "test system": "MC2155", "setting": "5 µg/mL, 20 h", "measurement": "inhibition zone", "result": "29 mm"}
{"Compound": "Cc1ccc(CN2C(=O)/C(=N\\NC(=O)c3cc4ccccc4[nH]3)c3ccccc32)cc1", "tested on": "ZR75", "assay": "cell growth or viability", "setting": "30 µM", "measurement": "inhibition", "result": "79.1%"}
